From ChEMBL document CHEMBL5352471, “Design, synthesis, and pharmacological evaluations of pyrrolo[1,2-a]quinoxaline-based derivatives as potent and selective sirt6 activators” (Eur J Med Chem, 2023)
The source made the active and inactive calls. The calls are words filed in the database; no cut-off is given here.

Key:
[1] = target: T1, NAD-dependent protein deacylase sirtuin-6 (Homo sapiens, UniProt Q8N6T7); assay: Activation of SIRT6 (unknown origin) deacetylase activity assessed as fold increase in maximal activation; conditions: filed as activator
T1 sequence (Q8N6T7 whole entry): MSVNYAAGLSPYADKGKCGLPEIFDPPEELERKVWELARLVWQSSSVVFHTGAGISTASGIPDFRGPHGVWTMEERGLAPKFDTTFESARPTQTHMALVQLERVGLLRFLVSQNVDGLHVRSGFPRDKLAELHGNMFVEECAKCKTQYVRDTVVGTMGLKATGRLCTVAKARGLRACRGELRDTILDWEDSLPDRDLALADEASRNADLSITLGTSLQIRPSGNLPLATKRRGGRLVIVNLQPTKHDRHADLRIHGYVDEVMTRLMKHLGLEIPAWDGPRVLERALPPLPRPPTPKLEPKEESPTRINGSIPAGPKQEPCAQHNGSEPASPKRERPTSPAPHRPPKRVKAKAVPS

[2] = Cytotoxicity against human A549-ACE2 cells assessed as inhibition of cell growth measured for 48 hrs; format: functional
SARS-CoV-2 = assay: Antiviral activity against SARS-CoV-2 infected in human A549-ACE2 cells assessed as viral growth inhibition; format: functional, organism-based; conditions: Severe acute respiratory syndrome coronavirus 2, A549-ACE2
[3] = target: T1, NAD-dependent protein deacylase sirtuin-6; assay: Activation of his6-tagged SIRT6 (unknown origin) assessed as fold activation using H3K9Ac peptide substrate incubated for 30 mins; conditions: filed as activator
[4] = Oral bioavailability in C57BL/6J mouse at 20 to 30 mg/kg, iv measured upto 24 hrs by LC-MS/MS analysis; format: ADME, organism-based; conditions: in vivo, dose 20-30 mg/kg
[5] = target: NAD-dependent protein deacylase sirtuin-5, mitochondrial (Homo sapiens) (UniProt Q9NXA8); assay: Activation of human SIRT5 (unknown origin) desuccinylation activity using fluorogenic substrate measured upto 120 mins by microplate reader analysis
NAD-dependent protein deacylase sirtuin-5, mitochondrial (Homo sapiens), sequence (Q9NXA8 37-310 limits assumed): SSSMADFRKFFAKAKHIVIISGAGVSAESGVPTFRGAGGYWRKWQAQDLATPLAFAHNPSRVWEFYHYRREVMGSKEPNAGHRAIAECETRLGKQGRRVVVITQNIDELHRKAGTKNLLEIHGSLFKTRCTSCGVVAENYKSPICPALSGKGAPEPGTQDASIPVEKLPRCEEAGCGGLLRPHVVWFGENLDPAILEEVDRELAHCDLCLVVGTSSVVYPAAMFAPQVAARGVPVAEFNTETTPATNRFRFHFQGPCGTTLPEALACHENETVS

[6] = target: T2, NAD-dependent protein deacetylase sirtuin-1 (Homo sapiens) (UniProt Q96EB6); assay: Activation of human SIRT1 (unknown origin) deacetylation activity using fluorogenic substrate measured upto 120 mins by microplate reader analysis
T2 sequence (whole entry): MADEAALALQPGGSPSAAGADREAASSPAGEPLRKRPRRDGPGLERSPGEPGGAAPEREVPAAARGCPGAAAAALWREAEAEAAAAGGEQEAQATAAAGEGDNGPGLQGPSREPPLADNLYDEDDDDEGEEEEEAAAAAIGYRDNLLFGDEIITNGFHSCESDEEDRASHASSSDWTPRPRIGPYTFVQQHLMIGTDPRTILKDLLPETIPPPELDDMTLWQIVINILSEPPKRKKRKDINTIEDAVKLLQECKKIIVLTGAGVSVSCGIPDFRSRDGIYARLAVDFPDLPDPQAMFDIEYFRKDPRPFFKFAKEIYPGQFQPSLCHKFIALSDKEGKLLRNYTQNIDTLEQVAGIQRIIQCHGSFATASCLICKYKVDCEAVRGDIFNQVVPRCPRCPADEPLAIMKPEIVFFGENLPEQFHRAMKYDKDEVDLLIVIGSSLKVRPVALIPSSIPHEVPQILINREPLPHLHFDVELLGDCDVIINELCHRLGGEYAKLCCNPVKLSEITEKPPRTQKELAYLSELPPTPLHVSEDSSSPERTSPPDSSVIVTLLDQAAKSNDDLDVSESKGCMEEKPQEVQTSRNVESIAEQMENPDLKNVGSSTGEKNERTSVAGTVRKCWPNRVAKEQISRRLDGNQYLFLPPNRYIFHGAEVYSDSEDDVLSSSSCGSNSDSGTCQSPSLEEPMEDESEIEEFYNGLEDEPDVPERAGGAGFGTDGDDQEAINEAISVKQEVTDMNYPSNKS
In short: (§1)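 Recombinant Sirt1 or Sirt2 was assayed with a kit fluoro-substrate peptide (0.1 mM stock), NAD+ (8 mM stock) and developer in a 25 µL reaction at room temperature. Fluorescence was read over 125 min, at Ex/Em 350/450 nm for Sirt1 and 490/530 nm for Sirt2.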

[7] = target: T3, NAD-dependent protein deacetylase sirtuin-2 (Homo sapiens) (UniProt Q8IXJ6); assay: Activation of human SIRT2 (unknown origin) deacetylation activity using fluorogenic substrate measured upto 120 mins by microplate reader analysis; in short: as §1
T3 sequence (whole entry): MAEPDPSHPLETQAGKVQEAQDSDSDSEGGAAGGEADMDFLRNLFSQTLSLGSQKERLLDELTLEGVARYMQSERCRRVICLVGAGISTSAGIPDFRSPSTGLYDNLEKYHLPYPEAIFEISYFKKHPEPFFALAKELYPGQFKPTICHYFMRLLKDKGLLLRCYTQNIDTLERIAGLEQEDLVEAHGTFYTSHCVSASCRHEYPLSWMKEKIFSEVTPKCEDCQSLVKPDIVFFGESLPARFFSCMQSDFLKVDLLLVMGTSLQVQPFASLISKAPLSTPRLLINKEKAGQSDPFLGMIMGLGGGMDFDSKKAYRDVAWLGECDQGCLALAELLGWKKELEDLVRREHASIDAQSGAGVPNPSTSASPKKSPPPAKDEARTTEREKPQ

[8] = target: T1, NAD-dependent protein deacylase sirtuin-6; assay: Activation of recombinant SIRT6 (unknown origin) deacetylase activity using fluoro peptide as substrate by microplate reader analysis
[9] = target: T1, NAD-dependent protein deacylase sirtuin-6; assay: Activation of SIRT6 (unknown origin) deacetylase activity assessed as fold activation; conditions: filed as activator
In short: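 Recombinant Sirt6 was run in a fluorometric activity kit (FDL-type deacetylation) with a fluoro-substrate peptide (0.1 mM stock), NAD+ (8 mM stock) and developer in a 25 µL reaction at room temperature. Compounds were tested at 100 and 30 µM. Fluorescence was read at Ex/Em 490/530 nm over 125 min. Fold activation is given as mean ± SD from at least two independent experiments.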

SMILES: c1cncc(C2Nc3ccccc3-n3cccc32)c1 (stereo not drawn)
- fold change (FC) [1]: 2
- CC50 [2]: > 50 µM
- EC50 (SARS-CoV-2): 50 µM

SMILES: CCCCCCCC/C=C\CCCCCCCC(=O)NCCO
- fold change (FC) [3]: 2.1

SMILES: Cc1cc(F)c(Br)cc1NS(=O)(=O)c1ccc(NS(=O)(=O)c2cc(Cl)cc(Cl)c2)cc1CN1CCOC[C@H]1C
- bioavailability [4]: 93%

SMILES: CN(C)CCN1CCN(c2ncccc2C2Nc3ccccc3-n3cccc32)CC1 (stereo not drawn)
- CC50 [2]: > 50 µM
- Activity [5]: inactive
- Activity [6]: inactive
- Activity ([6]; filed as activator): Active
- EC50 (SARS-CoV-2): 9.3 µM
- Activity [7]: inactive
- EC50 [8]: 48.8 µM

SMILES: O=C(O)c1ccc2c(c1)C(=O)N(c1ccc(N(C(=O)c3c(Cl)cc(Cl)cc3Cl)C(=O)c3c(Cl)cc(Cl)cc3Cl)c(Cl)c1)C2=O
- fold change (FC) [9]: 4
